Measurements published in ChEMBL document CHEMBL3351539, “"On water" expedient synthesis of 3-indolyl-3-hydroxy oxindole derivatives and their anticancer activity in vitro” (Eur J Med Chem, 2014).
Converted amounts (≈) assume the structure as drawn. The source made the active and inactive calls. The calls are words filed in the database; no cut-off is given here.

Experiments:
THP-1 = test: Cytotoxicity against human THP1 cells assessed as growth inhibition after 24 hrs by MTT assay; details: THP-1, 24 h
MCF7 [1] = test: Cytotoxicity against human MCF7 cells assessed as growth inhibition after 24 hrs by MTT assay; details: MCF7, 24 h
A549 = test: Cytotoxicity against human A549 cells assessed as growth inhibition after 24 hrs by MTT assay; details: A549, 24 h
U-937 [2] = test: Ratio of etoposide IC50 to compound IC50 for human U937 cells assessed as growth inhibition after 24 hrs by MTT assay
[3] = Cytotoxicity against human U937 cells assessed as growth inhibition after 24 hrs by MTT assay; details: U-937, 24 h
MCF7 [4] = test: Ratio of etoposide IC50 to compound IC50 for human MCF7 cells assessed as growth inhibition after 24 hrs by MTT assay
U-937 [5] = test: Cytotoxicity against human U937 cells assessed as nuclear condensation at IC50 by light microscopy; format: functional, cell-based
Procedure, shortened: (§1)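 U937 cells were exposed to one concentration per derivative and examined by light microscopy at 400X against untreated controls with intact cells. Cells were scored for shrinkage in cell size, nuclear condensation and formation of apoptotic bodies.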

U-937 [6] = test: Cytotoxicity against human U937 cells assessed as formation of apoptotic bodies at IC50 by light microscopy; format: functional, cell-based
Procedure, shortened: as §1

U-937 [7] = test: Cytotoxicity against human U937 cells assessed as shrinkage in cell size at IC50 by light microscopy; format: functional, cell-based
Procedure, shortened: as §1

O=C1Nc2ccc(F)cc2C1(O)c1c[nH]c2ccc(Br)cc12 (centres undefined)
IC50 (THP-1): 76 µg/mL (≈ 210 µM)

O=C1N(Cc2ccccc2Cl)c2ccc(Cl)cc2C1(O)c1c[nH]c2ccc(Br)cc12 (centres undefined)
IC50 (MCF7 [1]): 21.3 µg/mL (≈ 42.3 µM) | IC50 (THP-1): 6.12 µg/mL (≈ 12.2 µM) | IC50 (A549): 16.5 µg/mL (≈ 32.9 µM) | Ratio IC50 (U-937 [2]): 0.5 | IC50 [3]: 5.31 µg/mL (≈ 10.6 µM)

O=C1Nc2ccc(F)cc2C1(O)c1c[nH]c2ccccc12 (centres undefined)
IC50 [3]: 43.7 µg/mL (≈ 155 µM)

O=C1Nc2ccc(Cl)cc2C1(O)c1c[nH]c2ccccc12 (centres undefined)
IC50 [3]: 19.8 µg/mL (≈ 66.3 µM)

O=C1Nc2ccc(Br)cc2C1(O)c1c[nH]c2ccccc12 (centres undefined)
IC50 (A549): 72.5 µg/mL (≈ 211 µM) | IC50 [3]: 19.3 µg/mL (≈ 56.2 µM)

O=C1N(Cc2ccccc2Br)c2ccccc2C1(O)c1c[nH]c2ccc(Br)cc12 (centres undefined)
IC50 (MCF7 [1]): 24.7 µg/mL (≈ 48.3 µM) | IC50 (THP-1): 6.93 µg/mL (≈ 13.5 µM) | IC50 (A549): 29.8 µg/mL (≈ 58.1 µM) | IC50 [3]: 14.9 µg/mL (≈ 29.1 µM)

COc1ccc2[nH]cc(C3(O)C(=O)N(Cc4ccccc4Cl)c4ccccc43)c2c1 (centres undefined)
IC50 (MCF7 [1]): 13.4 µg/mL (≈ 32.1 µM) | IC50 (THP-1): 5.6 µg/mL (≈ 13.4 µM) | IC50 (A549): 33.1 µg/mL (≈ 79 µM) | IC50 [3]: 7.6 µg/mL (≈ 18.1 µM) | Ratio IC50 (MCF7 [4]): 1

Cc1ccc2[nH]cc(C3(O)C(=O)Nc4ccc(I)cc43)c2c1 (centres undefined)
IC50 (MCF7 [1]): 84.5 µg/mL (≈ 209 µM) | IC50 (THP-1): 87.1 µg/mL (≈ 216 µM) | IC50 (A549): 25.2 µg/mL (≈ 62.3 µM) | IC50 [3]: 23.1 µg/mL (≈ 57.3 µM)

COc1ccc2[nH]cc(C3(O)C(=O)Nc4ccc(I)cc43)c2c1 (centres undefined)
IC50 (THP-1): 69.2 µg/mL (≈ 165 µM)

COc1ccc2[nH]cc(C3(O)C(=O)Nc4ccc(F)cc43)c2c1 (centres undefined)
IC50 [3]: 55.9 µg/mL (≈ 179 µM)

CN1C(=O)C(O)(c2c[nH]c3ccccc23)c2ccccc21 (centres undefined)
IC50 (MCF7 [1]): 49 µg/mL (≈ 176 µM)

O=C1N(Cc2ccccc2)c2ccccc2C1(O)c1c[nH]c2ccccc12 (centres undefined)
IC50 (THP-1): 64.5 µg/mL (≈ 182 µM) | IC50 (A549): 22.8 µg/mL (≈ 64.2 µM) | IC50 [3]: 43 µg/mL (≈ 121 µM)

O=C1Nc2ccc(Cl)cc2C1(O)c1c[nH]c2ccc(Br)cc12 (centres undefined)
IC50 (MCF7 [1]): 95.5 µg/mL (≈ 253 µM) | IC50 (THP-1): 98.5 µg/mL (≈ 261 µM) | IC50 (A549): 19.8 µg/mL (≈ 52.5 µM) | IC50 [3]: 25.3 µg/mL (≈ 67 µM)

COc1ccc2[nH]cc(C3(O)C(=O)Nc4ccc(Cl)cc43)c2c1 (centres undefined)
IC50 [3]: 39.8 µg/mL (≈ 121 µM)

Cc1ccc2[nH]cc(C3(O)C(=O)Nc4ccc(F)cc43)c2c1 (centres undefined)
IC50 [3]: 35.5 µg/mL (≈ 120 µM)

O=C1Nc2ccc(I)cc2C1(O)c1c[nH]c2ccccc12 (centres undefined)
IC50 [3]: 21.6 µg/mL (≈ 55.3 µM)

O=C1Nc2ccc(OC(F)(F)F)cc2C1(O)c1c[nH]c2ccccc12 (centres undefined)
IC50 (MCF7 [1]): 71.5 µg/mL (≈ 205 µM) | IC50 (THP-1): 13.7 µg/mL (≈ 39.4 µM) | IC50 [3]: 16.8 µg/mL (≈ 48.2 µM)

O=C1N(Cc2ccccc2)c2ccccc2C1(O)c1c[nH]c2ccc(Br)cc12 (centres undefined)
IC50 (MCF7 [1]): 31.2 µg/mL (≈ 72.1 µM) | IC50 (THP-1): 14.2 µg/mL (≈ 32.7 µM) | IC50 (A549): 25.1 µg/mL (≈ 57.9 µM) | IC50 [3]: 17.1 µg/mL (≈ 39.4 µM)

O=C1N(Cc2ccccc2Cl)c2ccccc2C1(O)c1c[nH]c2ccccc12 (centres undefined)
IC50 (MCF7 [1]): 39.3 µg/mL (≈ 101 µM) | IC50 (THP-1): 6.97 µg/mL (≈ 17.9 µM) | IC50 (A549): 28.1 µg/mL (≈ 72.4 µM) | IC50 [3]: 15 µg/mL (≈ 38.5 µM)

O=C1N(Cc2ccccc2Cl)c2ccccc2C1(O)c1c[nH]c2ccc(Br)cc12 (centres undefined)
IC50 (MCF7 [1]): 22.3 µg/mL (≈ 47.7 µM) | IC50 (THP-1): 7.37 µg/mL (≈ 15.8 µM) | IC50 (A549): 16.2 µg/mL (≈ 34.5 µM) | IC50 [3]: 7.16 µg/mL (≈ 15.3 µM)

O=C1N(Cc2ccc(Br)cc2)c2ccc(Cl)cc2C1(O)c1c[nH]c2ccc(Br)cc12 (centres undefined)
IC50 (MCF7 [1]): 20.4 µg/mL (≈ 37.3 µM) | IC50 (THP-1): 6.06 µg/mL (≈ 11.1 µM) | IC50 (A549): 18.4 µg/mL (≈ 33.6 µM) | IC50 [3]: 12.2 µg/mL (≈ 22.2 µM)

O=C1Nc2c(Cl)cccc2C1(O)c1c[nH]c2ccccc12 (centres undefined)
IC50 (THP-1): 86.1 µg/mL (≈ 288 µM)

O=C1N(Cc2ccccc2)c2ccc(Cl)cc2C1(O)c1c[nH]c2ccc(Br)cc12 (centres undefined)
IC50 (MCF7 [1]): 8.64 µg/mL (≈ 18.5 µM) | IC50 (THP-1): 7.12 µg/mL (≈ 15.2 µM) | IC50 (A549): 13.3 µg/mL (≈ 28.5 µM) | Activity (U-937 [5]): Active | IC50 [3]: 8.02 µg/mL (≈ 17.1 µM) | Ratio IC50 (MCF7 [4]): 1 | Activity (U-937 [6]): Active | Activity (U-937 [7]): Active

O=C1Nc2ccc(Br)cc2C1(O)c1c[nH]c2ccc(Br)cc12 (centres undefined)
IC50 (MCF7 [1]): 68.7 µg/mL (≈ 163 µM) | IC50 (THP-1): 86.1 µg/mL (≈ 204 µM) | IC50 (A549): 25.1 µg/mL (≈ 59.5 µM) | IC50 [3]: 43.3 µg/mL (≈ 103 µM)

COc1ccc2[nH]cc(C3(O)C(=O)N(Cc4ccccc4Cl)c4ccc(Cl)cc43)c2c1 (centres undefined)
IC50 (MCF7 [1]): 10.8 µg/mL (≈ 23.9 µM) | IC50 (THP-1): 4.27 µg/mL (≈ 9.42 µM) | IC50 (A549): 14.1 µg/mL (≈ 31.1 µM) | Ratio IC50 (U-937 [2]): 0.5 | Activity (U-937 [5]): Active | IC50 [3]: 6.07 µg/mL (≈ 13.4 µM) | Ratio IC50 (MCF7 [4]): 1 | Activity (U-937 [6]): Active | Activity (U-937 [7]): Active

Cc1ccc2c(c1)C(O)(c1c[nH]c3ccccc13)C(=O)N2 (centres undefined)
IC50 [3]: 83.4 µg/mL (≈ 300 µM)

COc1cc([C@@H]2c3cc4c(cc3[C@@H](O[C@@H]3O[C@@H]5CO[C@@H](C)O[C@H]5[C@H](O)[C@H]3O)[C@H]3COC(=O)[C@H]23)OCO4)cc(OC)c1O [ETOPOSIDE]
IC50 (MCF7 [1]): 17.8 µg/mL (≈ 30.2 µM) | IC50 (A549): 10.7 µg/mL (≈ 18.2 µM) | IC50 [3]: 6.14 µg/mL (≈ 10.4 µM)

O=C1N(Cc2ccccc2)c2ccc(Cl)cc2C1(O)c1c[nH]c2ccccc12 (centres undefined)
IC50 (MCF7 [1]): 24 µg/mL (≈ 61.8 µM) | IC50 (THP-1): 5.03 µg/mL (≈ 12.9 µM) | IC50 (A549): 18.3 µg/mL (≈ 47.1 µM) | Ratio IC50 (U-937 [2]): 0.5 | Activity (U-937 [5]): Active | IC50 [3]: 4.33 µg/mL (≈ 11.1 µM) | Activity (U-937 [6]): Active | Activity (U-937 [7]): Active

O=C1Nc2ccc(I)cc2C1(O)c1c[nH]c2ccc(F)cc12 (centres undefined)
IC50 (THP-1): 62.4 µg/mL (≈ 153 µM) | IC50 (A549): 43.7 µg/mL (≈ 107 µM)

O=C1N(Cc2ccccc2Cl)c2ccc(Cl)cc2C1(O)c1c[nH]c2ccccc12 (centres undefined)
IC50 (MCF7 [1]): 20.6 µg/mL (≈ 48.7 µM) | IC50 (THP-1): 7.01 µg/mL (≈ 16.6 µM) | IC50 (A549): 15.8 µg/mL (≈ 37.2 µM) | Ratio IC50 (U-937 [2]): 0.5 | IC50 [3]: 4.89 µg/mL (≈ 11.6 µM)

O=C1Nc2ccc(OC(F)(F)F)cc2C1(O)c1c[nH]c2ccc(Br)cc12 (centres undefined)
IC50 (MCF7 [1]): 5.47 µg/mL (≈ 12.8 µM) | IC50 (A549): 13 µg/mL (≈ 30.4 µM) | Ratio IC50 (MCF7 [4]): 1
